This is an account of results in ChEMBL document CHEMBL4184090, “Discovery of novel jaspine B analogues as autophagy inducer” (Bioorg Med Chem Lett, 2018).

One assay has as its system B16-F10. Nature of the assay: Antiproliferative activity against mouse B16/F10 cells after 72 hrs by MTT assay. Particulars: B16-F10, 72 h. In kind it is functional, cell-based. The method in brief:
(§1)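 MTT proliferation assay; cells exposed to compounds for 72 h. IC50 is the concentration inhibiting tumor cell proliferation by 50%. Means ± SDs of three independent experiments. 5-Fluorouracil used as positive control.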

A further assay has as its system A549. In words: Antiproliferative activity against human A549 cells after 72 hrs by MTT assay. Particulars: A549, 72 h. It counts as functional, cell-based. In short, it runs like this: as §1
Background: Formazan colour is commonly taken as a measure of viable cells.

Assay [1] relates to PC-3. Nature of the assay: Antiproliferative activity against human PC3 cells after 72 hrs by MTT assay. In kind it is functional, cell-based. Particulars: PC-3, 72 h. In short, it runs like this:
as §1

A further assay relates to MCF7. In words: Antiproliferative activity against human MCF7 cells after 72 hrs by MTT assay. Particulars: MCF7, 72 h. It counts as functional, cell-based. In short, it runs like this: as §1
The subject of assay [2] is PC-3. In words: Induction of autophagy in human PC3 cells assessed as decrease in P62 protein level at 1 uM by Western blot analysis. It counts as functional, cell-based. The method in brief:
(§2)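 Western blot of PC-3 lysates for beclin-1, LC3B-I, LC3B-II and P62 after treatment at increasing concentrations.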

The test system of assay [3] is PC-3. Nature of the assay: Induction of apoptosis in human PC3 cells assessed as early apoptotic cells at 2 uM after 48 hrs by Annexin V-FITC/propidium iodide staining-based flow cytometric analysis (reference value: 12.4%). In kind it is functional. In general terms: In flow cytometry, cells or beads pass a laser one at a time.
In assay [4] the test system is PC-3. In words: Induction of mitochondrial membrane potential loss in human PC3 cells at 4 uM after 24 hrs by JC-1 staining-based flow cytometric analysis (reference value: 50.5%). It counts as functional.
Assay [5] relates to PC-3. Nature of the assay: Cytotoxicity against human PC3 cells assessed as reduction in cell viability at 3 uM after 48 hrs by MTT assay relative to control. In kind it is functional. In short, it runs like this: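 MTT viability read-out in PC-3 cells incubated with a range of concentrations for 48 h; viability expressed relative to untreated control cells.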
For assay [6], the system named is PC-3. In words: Induction of mitochondrial membrane potential loss in human PC3 cells at 2 uM after 24 hrs by JC-1 staining-based flow cytometric analysis (reference value: 50.5%). In kind it is functional.
Assay [7] concerns PC-3. Nature of the assay: Induction of apoptosis in human PC3 cells assessed as necrotic cells at 3 uM after 48 hrs by Annexin V-FITC/propidium iodide staining-based flow cytometric analysis (reference value: 0.1%). It counts as functional.
Assay [8] has as its system PC-3. Nature of the assay: Induction of mitochondrial membrane potential loss in human PC3 cells at 3 uM after 24 hrs by JC-1 staining-based flow cytometric analysis (reference value: 50.5%). It counts as functional.
For assay [9], the system named is PC-3. In words: Induction of apoptosis in human PC3 cells assessed as necrotic cells at 2 uM after 48 hrs by Annexin V-FITC/propidium iodide staining-based flow cytometric analysis (reference value: 0.1%). It counts as functional.
Assay [10] relates to PC-3. Nature of the assay: Induction of apoptosis in human PC3 cells assessed as viable cells at 4 uM after 48 hrs by Annexin V-FITC/propidium iodide staining-based flow cytometric analysis (reference value: 78.2%). Particulars: PC-3, 48 h, read-out: Activity. In kind it is functional.
In assay [11] the test system is PC-3. In words: Induction of apoptosis in human PC3 cells assessed as necrotic cells at 1 uM after 48 hrs by Annexin V-FITC/propidium iodide staining-based flow cytometric analysis (reference value: 0.1%). In kind it is functional.
For assay [12], the system named is PC-3. In words: Induction of apoptosis in human PC3 cells assessed as necrotic cells at 4 uM after 48 hrs by Annexin V-FITC/propidium iodide staining-based flow cytometric analysis (reference value: 0.1%). It counts as functional.
Assay [13] concerns PC-3. In words: Induction of apoptosis in human PC3 cells assessed as viable cells at 3 uM after 48 hrs by Annexin V-FITC/propidium iodide staining-based flow cytometric analysis (reference value: 78.2%). Particulars: PC-3, 48 h, read-out: Activity. It counts as functional.
Assay [14] deals with PC-3. In words: Induction of apoptosis in human PC3 cells assessed as early apoptotic cells at 1 uM after 48 hrs by Annexin V-FITC/propidium iodide staining-based flow cytometric analysis (reference value: 12.4%). It counts as functional.
The subject of assay [15] is PC-3. In words: Induction of apoptosis in human PC3 cells assessed as early apoptotic cells at 4 uM after 48 hrs by Annexin V-FITC/propidium iodide staining-based flow cytometric analysis (reference value: 12.4%). In kind it is functional.
For assay [16], the system named is PC-3. Nature of the assay: Induction of autophagy in human PC3 cells assessed as increase in LC3-2 expression level by Western blot analysis. In kind it is functional, cell-based. In short, it runs like this:
as §2
For orientation: In western blotting, separated proteins are transferred to a membrane and probed.

For assay [17], the system named is PC-3. Nature of the assay: Induction of apoptosis in human PC3 cells assessed as viable cells at 1 uM after 48 hrs by Annexin V-FITC/propidium iodide staining-based flow cytometric analysis (reference value: 78.2%). In kind it is functional. Particulars: PC-3, 48 h, read-out: Activity.
Assay [18] concerns PC-3. In words: Induction of apoptosis in human PC3 cells assessed as early apoptotic cells at 3 uM after 48 hrs by Annexin V-FITC/propidium iodide staining-based flow cytometric analysis (reference value: 12.4%). It counts as functional.
For assay [19], the system named is PC-3. In words: Induction of autophagy in human PC3 cells assessed as increase in beclin-1 expression level by Western blot analysis. It counts as functional, cell-based. The method in brief:
as §2

For assay [20], the system named is PC-3. Nature of the assay: Induction of mitochondrial membrane potential loss in human PC3 cells at 1 uM after 24 hrs by JC-1 staining-based flow cytometric analysis (reference value: 50.5%). In kind it is functional.
Assay [21] relates to PC-3. Nature of the assay: Induction of morphological changes in human PC3 cells at 3 uM by microscopic analysis. It counts as functional, cell-based.
The test system of assay [22] is PC-3. Nature of the assay: Induction of apoptosis in human PC3 cells assessed as late apoptotic cells at 3 uM after 48 hrs by Annexin V-FITC/propidium iodide staining-based flow cytometric analysis (reference value: 9.3%). In kind it is functional.
Assay [23] deals with PC-3. Nature of the assay: Induction of apoptosis in human PC3 cells assessed as late apoptotic cells at 1 uM after 48 hrs by Annexin V-FITC/propidium iodide staining-based flow cytometric analysis (reference value: 9.3%). In kind it is functional.
Assay [24] relates to PC-3. In words: Induction of apoptosis in human PC3 cells assessed as late apoptotic cells at 4 uM after 48 hrs by Annexin V-FITC/propidium iodide staining-based flow cytometric analysis (reference value: 9.3%). It counts as functional.
Assay [25] concerns PC-3. Nature of the assay: Induction of apoptosis in human PC3 cells assessed as late apoptotic cells at 2 uM after 48 hrs by Annexin V-FITC/propidium iodide staining-based flow cytometric analysis (reference value: 9.3%). In kind it is functional.
In assay [26] the test system is PC-3. Nature of the assay: Induction of apoptosis in human PC3 cells assessed as viable cells at 2 uM after 48 hrs by Annexin V-FITC/propidium iodide staining-based flow cytometric analysis (reference value: 78.2%). Particulars: PC-3, 48 h, read-out: Activity. In kind it is functional.
Assay [27] concerns PC-3. Nature of the assay: Induction of autophagy in human PC3 cells assessed as increase LC3-2 accumulation at 4 uM by confocal microscopic analysis. Particulars: TDE = time-dependent effect. It counts as functional, cell-based. The method in brief: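 LC3 immunofluorescence in PC-3 cells imaged by confocal microscopy over time up to 24 h to follow autophagosome formation.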

Activity calls are given as the source filed them. The calls are words filed in the database; no cut-off is given here.

The IC50 is the concentration that gives 50% inhibition. The low end stands for higher potency, the high end for lower potency. Consider `CCCCCCCCCCCNC[C@@H]1OC[C@H](N)[C@@H]1O`, for which the IC50 in the assay on B16-F10 was found to be 19.3 µM; in the assay on A549 it was 11.1 µM; with PC-3 [1], 3.33 µM; with MCF7 it was 6.77 µM.

As for `CCCCCCCCCNC[C@@H]1OC[C@H](N)[C@@H]1O`, the IC50 with B16-F10 was 55.2 µM; in the assay with A549, 22.1 µM; in the assay on PC-3 [1], 2.03 µM; in the assay on MCF7, 12.5 µM.

For the compound `O=c1[nH]cc(F)c(=O)[nH]1` [FLUOROURACIL], the IC50 with B16-F10 stood at 6.29 µM; with A549 it was 0.43 µM; with PC-3 [1] it was 0.53 µM; with MCF7, 6.11 µM.

With `CCCCCCCCCCCCCCNC[C@@H]1OC[C@H](N)[C@H]1O`, the IC50 in the assay with B16-F10 was 64.2 µM; with A549 it was 19.9 µM; in the assay on PC-3 [1], 1.99 µM; with MCF7, 8.83 µM.

With `CCCCCCCCCNC[C@@H]1OC[C@H](N)[C@H]1O`, the concentration for half-maximal inhibition (IC50) in the assay on B16-F10 is above 128 µM; with A549, above 128 µM; in the assay with PC-3 [1] it was 7.65 µM; with MCF7, 60.3 µM.

On to `CCCCCCCNC[C@@H]1OC[C@H](N)[C@@H]1O`, for which the IC50 with B16-F10 was above 128 µM; in the assay on A549, above 128 µM; with PC-3 [1] it was 22.4 µM; with MCF7, above 128 µM.

Turning to `CCCCCCCCCCNC[C@@H]1OC[C@H](N)[C@@H]1O`, the IC50 worked out at 29.6 µM in the assay with B16-F10, 47.8 µM with A549, 11.9 µM with PC-3 [1] and 34.2 µM in the assay on MCF7.

As for `CCCCCCCCNC[C@@H]1OC[C@H](N)[C@@H]1O`, the IC50 in the assay with B16-F10 was above 128 µM; in the assay on A549 it was above 128 µM; in the assay on PC-3 [1], 13.8 µM; in the assay with MCF7, 96.6 µM.

In the case of `CCCCCCCCCCNC[C@@H]1OC[C@H](N)[C@H]1O`, the IC50 in the assay with B16-F10 was above 128 µM; with A549, above 128 µM; in the assay with PC-3 [1], above 128 µM; with MCF7, 42.7 µM.

For `CCCCCCCCCCCCCC[C@@H]1OC[C@H](N)[C@@H]1O` [PACHASTRISSAMINE], the half-maximal inhibitory concentration (IC50) with B16-F10 came out at 0.5 µM; with A549, 1.87 µM; in the assay with PC-3 [1], 0.7 µM; in the assay on MCF7, 2.33 µM.

Consider `CCCCCCCCCCCCNC[C@@H]1OC[C@H](N)[C@H]1O`, for which the IC50 in the assay with B16-F10 amounted to 58.1 µM; in the assay on A549 it was 41.1 µM; in the assay with PC-3 [1], 2.38 µM; in the assay on MCF7, 12.6 µM.

In the case of `CCCCCCCCCCCNC[C@@H]1OC[C@H](N)[C@H]1O`, the IC50 was determined as 88.8 µM in the assay on B16-F10, 9.65 µM in the assay on A549, 10 µM in the assay with PC-3 [1] and 13.1 µM in the assay on MCF7.

As for `CCCCCCCNC[C@@H]1OC[C@H](N)[C@H]1O`, the IC50 in the assay on B16-F10, in the assay with A549, in the assay with PC-3 [1] and in the assay on MCF7 was above 128 µM in each case.

`CCCCCCCCCCCCCCNC[C@@H]1OC[C@H](N)[C@@H]1O`: the IC50 with B16-F10 is 14.3 µM; in the assay with A549 it was 2.85 µM; with PC-3 [1], 1.2 µM; in the assay with MCF7 it was 0.72 µM.

As to `CCCCCCCCNC[C@@H]1OC[C@H](N)[C@H]1O`, the IC50 was above 128 µM in the assay with B16-F10, 71.8 µM in the assay with A549, 13 µM with PC-3 [1] and above 128 µM in the assay with MCF7.

On to `CCCCCCCCCCCCNC[C@@H]1OC[C@H](N)[C@@H]1O`, for which the result in the assay on PC-3 [2] and with PC-3 [21] was Active. For the same compound, the Activity in the assay with PC-3 [3] is on record as 2.3%; in the assay on PC-3 [4], 93%; in the assay with PC-3 [5], 56%; in the assay with PC-3 [6], 78.6%; with PC-3 [7], 0.6%; in the assay on PC-3 [8], 88.2%. The Activity with PC-3 [9] is 0.3%; in the assay on PC-3 [11], 0.2%; with PC-3 [12], 0.2%; in the assay with PC-3 [14], 2.6%; with PC-3 [15], 9.3%; with PC-3 [16] it was “Dose-dependent effect”. The Activity was 3% in the assay with PC-3 [18]; “Dose-dependent effect” in the assay on PC-3 [19]; 69.1% in the assay on PC-3 [20]; 15.7% with PC-3 [22]; 8% with PC-3 [23]; 81.9% with PC-3 [24]. Besides, the Activity in the assay on PC-3 [25] is 9.6%; in the assay with PC-3 [27] it was “Tde”. For the same compound, the viability at 4 µM in the assay with PC-3 [10] was found to be 8.5%. In addition, in the assay with PC-3 [13], the viability at 3 µM was 80.8%. For the same compound, the IC50 came to 10.7 µM in the assay on B16-F10, 5.87 µM in the assay on A549, 0.85 µM with PC-3 [1] and 1.8 µM with MCF7. Also, the viability at 1 µM with PC-3 [17] was determined as 89.2%. Further, in the assay with PC-3 [26], the viability at 2 µM was found to be 87.7%.
